Assay results reported in ChEMBL document CHEMBL4665831, “Ultrapotent Inhibitor of Clostridioides difficile Growth, Which Suppresses Recurrence In Vivo” (J Med Chem, 2020).

Assays:
[1] = test system: Lactobacillus gasseri; test: Antibacterial activity against Lactobacillus gasseri HM-400 assessed as reduction in microbial growth after 48 hrs by broth microdilution method
Method in brief: (§1)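 Gut commensal MICs by broth microdilution: a 0.5 McFarland suspension was diluted to ~5 × 10^5 CFU/mL in BHIS broth (Bacteroides) or MRS broth (Lactobacillus). Agents were serially diluted and incubated 48 h at 37°C. MIC was read by visual inspection of growth.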

[2] = test system: Phocaeicola dorei; test: Antibacterial activity against Bacteroides dorei HM-719 assessed as reduction in microbial growth after 48 hrs by broth microdilution method; format: organism-based; method in brief: as §1
[3] = test system: Clostridioides difficile; test: Potency index, ratio of vancomycin MIC to test compound MIC for antibacterial activity against Clostridioides difficile NR-32904 P30; format: functional
[4] = Selectivity ratio of MIC for antibacterial activity against Bacteroides dorei HM-719 to antibacterial activity against Clostridioides difficile NR-32891 P13; format: ADME
[5] = Selectivity ratio of cytotoxicity against human Caco-2 cells to MIC for antibacterial against clostridioides difficile ATCC BAA 1801; format: toxicity, cell-based
[6] = test system: Clostridioides difficile; test: Potency index, ratio of vancomycin MIC to test compound MIC for antibacterial activity against Clostridioides difficile ATCC 43255; format: functional
[7] = Selectivity ratio of MIC for antibacterial activity against Bacteroides dorei HM-719 to antibacterial activity against Clostridioides difficile NR-13435 isolate 9; format: ADME
[8] = Selectivity ratio of MIC for antibacterial activity against Bacteroides fragilis HM-711 to antibacterial activity against Clostridioides difficile ATCC 43255; format: ADME
[9] = test system: Lactobacillus crispatus; test: Antibacterial activity against Lactobacillus crispatus HM-103 assessed as reduction in microbial growth after 48 hrs by broth microdilution method; method in brief: as §1
[10] = Apparent permeability across apical to basolateral side in human Caco-2 cells; format: ADME, cell-based
Method in brief: (§2)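 Bidirectional Caco-2 monolayer transport was run by a contract lab. Papp = (V_R·C_R,end/Δt)·1/[A·(C_D,mid − C_R,mid)]. Donor mid-point is the mean of the 0-min and end donor concentrations; receiver mid-point is half the end receiver concentration. Concentrations were taken as LC peak areas.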

[11] = test system: Clostridioides difficile; test: Potency index, ratio of vancomycin MIC to test compound MIC for antibacterial activity against Clostridioides difficile NR-13435 isolate 9; format: functional
[12] = test system: Clostridioides difficile; test: Antimicrobial activity against Clostridioides difficile NR-32883 P2 assessed as reduction in microbial growth after 48 hrs by broth microdilution method; format: functional
Method in brief: (§3)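 Broth microdilution: a 0.5 McFarland suspension was diluted in brain heart infusion supplemented (BHIS) broth to ~5 × 10^5 CFU/mL. Agents were serially diluted and plates incubated anaerobically at 37°C for 48 h.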

[13] = Selectivity ratio of MIC for antibacterial activity against Bacteroides fragilis HM-711 to antibacterial activity against Clostridioides difficile NR-32891 P13; format: ADME
[14] = test system: Clostridioides difficile; test: Antimicrobial activity against Clostridioides difficile ATCC 43255 assessed as drug resistance by measuring frequency of mutation at 20 times of MIC after 48 hrs; format: functional
[15] = test system: Clostridioides difficile; test: Antimicrobial activity against Clostridioides difficile NR-13435 isolate 9 assessed as reduction in microbial growth after 48 hrs by broth microdilution method; format: functional; method in brief: as §3
[16] = Selectivity ratio of MIC for antibacterial activity against Bacteroides fragilis HM-711 to antibacterial activity against Clostridioides difficile NR-13432 isolate 6; format: ADME
[17] = Selectivity ratio of MIC for antibacterial activity against Bacteroides fragilis HM-711 to antibacterial activity against Clostridioides difficile NR-13435 isolate 9; format: ADME
[18] = test system: Bacteroides fragilis; test: Antibacterial activity against Bacteroides fragilis HM-709 assessed as reduction in microbial growth after 48 hrs by broth microdilution method; format: organism-based; method in brief: as §1
[19] = Selectivity ratio of MIC for antibacterial activity against Bacteroides fragilis HM-711 to antibacterial activity against Clostridioides difficile NR-32904 P30; format: ADME
[20] = test system: Clostridioides difficile; test: Potency index, ratio of vancomycin MIC to test compound MIC for antibacterial activity against Clostridioides difficile NR-32895 P19; format: functional
[21] = Selectivity ratio of MIC for antibacterial activity against Bacteroides fragilis HM-709 to antibacterial activity against Clostridioides difficile NR-32891 P13; format: ADME
[22] = Selectivity ratio of MIC for antibacterial activity against Bacteroides dorei HM-719 to antibacterial activity against Clostridioides difficile NR-13432 isolate 6; format: ADME
[23] = Selectivity ratio of MIC for antibacterial activity against Bacteroides fragilis HM-709 to antibacterial activity against Clostridioides difficile NR-32895 P19; format: ADME
[24] = Selectivity ratio of MIC for antibacterial activity against Bacteroides dorei HM-719 to antibacterial activity against Clostridioides difficile NR-32883 P2; format: ADME
[25] = Selectivity ratio of MIC for antibacterial activity against Bacteroides fragilis HM-709 to antibacterial activity against Clostridioides difficile NR-13435 isolate 9; format: ADME
[26] = Selectivity ratio of MIC for antibacterial activity against Bacteroides fragilis HM-709 to antibacterial activity against Clostridioides difficile ATCC 43255; format: ADME
[27] = test system: Caco-2; test: Cytotoxicity against human Caco-2 cells assessed as reduction in cell viability at >64 ug/ml after 2 hrs by MTS assay; format: cell-based; settings: caco-2, 2 h, dose >64 µg/ml
Method in brief: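 Caco-2 cells were exposed to compound for 2 h, then to MTS reagent for 4 h, and absorbance was read at 490 nm. Testing was in triplicate, and viability was expressed as percent of DMSO-treated cells.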

[28] = test system: Clostridioides difficile; test: Potency index, ratio of vancomycin MIC to test compound MIC for antibacterial activity against Clostridioides difficile NR-32891 P13; format: functional
[29] = test system: Bacteroides fragilis; test: Antibacterial activity against Bacteroides fragilis HM-711 assessed as reduction in microbial growth after 48 hrs by broth microdilution method; format: organism-based; method in brief: as §1
[30] = Selectivity ratio of MIC for antibacterial activity against Bacteroides dorei HM-719 to antibacterial activity against Clostridioides difficile NR-32895 P19; format: ADME
[31] = Selectivity ratio of MIC for antibacterial activity against Bacteroides dorei HM-719 to antibacterial activity against Clostridioides difficile NR-32904 P30; format: ADME
[32] = test system: Enterococcus faecium; test: Antimicrobial activity against vancomycin-resistant Enterococcus faecium ATCC 700221 assessed as reduction in microbial growth after 48 hrs by CLSI based broth microdilution method; format: functional
Method in brief: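 CLSI broth microdilution: strains were grown aerobically overnight on tryptone soy agar at 37°C. A 0.5 McFarland suspension was diluted to ~5 × 10^5 CFU/mL in cation-adjusted Mueller-Hinton broth (E. coli) or tryptone soy broth (enterococci), and agents were serially diluted.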

[33] = test system: Clostridioides difficile; test: Antimicrobial activity against Clostridioides difficile ATCC 43255 assessed as reduction in microbial growth after 48 hrs by broth microdilution method; format: functional; method in brief: as §3
[34] = Apparent permeability across basolateral to apical side in human Caco-2 cells; format: ADME, cell-based; method in brief: as §2
[35] = Selectivity ratio of MIC for antibacterial activity against Bacteroides fragilis HM-709 to antibacterial activity against Clostridioides difficile NR-32883 P2; format: ADME
[36] = Selectivity ratio of MIC for antibacterial activity against Bacteroides fragilis HM-711 to antibacterial activity against Clostridioides difficile NR-32895 P19; format: ADME
[37] = Selectivity ratio of MIC for antibacterial activity against Bacteroides dorei HM-719 to antibacterial activity against Clostridioides difficile ATCC 43255; format: ADME

With `O=C(Nc1nnc(-c2cc(Cl)cc(Cl)c2)o1)c1ccc(SC(F)(F)F)cc1` the MIC [1] was 36.8 µM, the MIC [2] was 4.6 µM and the Ratio [3] was 2.5. The Selectivity ratio [4] was 100, the Selectivity ratio [5] was > 9000 and the Ratio [6] was 2.5. The Selectivity ratio [7] was 100, the Selectivity ratio [8] was 100 and the MIC [9] was 36.8 µM. For the same compound, the Papp [10] was 0.2 10^-6 cm/s, the Ratio [11] was 2.5 and the MIC [12] was 0.02 µM. For the same compound, the Selectivity ratio [13] was 100, the Activity [14] was <1.1 10^-9No_unit and the MIC [15] was 0.007 µM. For the same compound, the Selectivity ratio [16] was 100, the Selectivity ratio [17] was 100 and the MIC [18] was 2.3 µM. For the same compound, the Selectivity ratio [19] was 100, the Ratio [20] was 2.5 and the Selectivity ratio [21] was 100. The Selectivity ratio [22] was 100, the Selectivity ratio [23] was 100 and the Selectivity ratio [24] was 100. For the same compound, the Selectivity ratio [25] was 100, the Selectivity ratio [26] was 100 and the Activity [27] was “Non-Toxic”. It also gave a Ratio [28] of 2.5, an MIC [29] of 4.6 µM and a Selectivity ratio [30] of 100. The Selectivity ratio [31] was 100, the MIC [32] was 0.29 µM and the MIC [33] was 0.04 µM. For the same compound, the Papp [34] was 0.1 10^-6 cm/s, the Selectivity ratio [35] was 100 and the Selectivity ratio [36] was 100. The Selectivity ratio [37] was 100.
